Here are results for five molecules from PMC6598675 (Science signaling, 2019).

“And” between values parts separate entries of the source, which are not always exact repeats. Equal entries are not always repeated. “Also recorded” adds a separate entry of the source.

Assay [1] has as its system primary mouse T cells (AND TCR transgenic), NFAT. The assay can be described thus: NFAT nuclear translocation of AND TCR T cells on pMHC supported bilayers. The class given is cell-based. The following applies: for agonist strength (in words): AND TCR. The gist of the method:
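Primary AND TCR-transgenic mouse T cells were retrovirally spinfected with NFAT-GFP (polybrene 4 μg/ml, days 3–4 post-activation) and sorted; most runs used NFAT-mCherry. Cells were added at 37°C onto Ni-chelating supported bilayers carrying His-tagged ICAM-1 (100–200 μm−2) and peptide-loaded MHC (0.1–2 μm−2). Landing was scored by RICM. NFAT activation was the nuclear/cytosolic intensity ratio. Threshold was the density near half-maximal response, with >30 cells per condition over five experiments.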

In assay [2] the test system is AND TCR. Put plainly: Single-molecule TIRF imaging of pMHC-TCR binding events. Also noted: species or system mouse. The following applies: for pMHC-TCR binding / mobility under T cell (in words): 37°C, single-molecule TIRF. The gist of the method: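 Atto647N-peptide-MHC binding under live T cells was imaged at 37°C by single-molecule TIRF, either at 2.5 mW/cm2 with 20 ms exposures or at 0.1 mW/cm2 with 500 ms exposures. Single-step unbinding was confirmed by Bayesian change-point detection. Dwell-time distributions (>3000 trajectories, ≥25 cells) were fitted to a single exponential and corrected for photobleaching using bilayer pMHC imaged under identical conditions. Bound fraction was normalised to RICM contact area.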

Assay [3] relates to AND TCR. Put plainly: Calculated probability of long-dwelling pMHC-TCR binding events. As to conditions: single exponential unbinding kinetics from mean dwell time. Also noted: species or system mouse. The gist of the method:
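The probability that a binding event lasts 40 s was calculated assuming single-exponential unbinding at the fitted, photobleaching-corrected mean dwell time. The 40 s receptor-level threshold came from spatiotemporal correlation analysis of pMHC trajectories grouped into signaling clusters.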

In assay [4] the test system is 5c.c7 recombinant TCR. As to conditions: 5c.c7 recombinant TCR binding to MCC pMHC; ref [9], [10]; cited from earlier work.
In assay [5] the test system is AND TCR T cells. In kind it is cell-based, mouse. The method in brief:
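For each T cell, binding events and total dwell time were counted from RICM landing to first NFAT translocation. Counts were corrected for undetected prebleached events and for short events (0.8 s up to the time-lapse interval). Costimulation used His10-tagged recombinant murine CD80 ectodomain on the bilayer at 100–300 molecules/μm2. There were 7–15 cells per condition from three to seven experiments.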

Assay [6] relates to AND TCR T cells. In kind it is cell-based, mouse. This is another data set of the same source.
Setting [7] is: low T102S pMHC density, cells that activated NFAT.

Consider ANERADLIAYPKAATKF [K3 pMHC], for which the “agonist strength (in words)” value in assay [1] is on record as “moderate agonist”.

For the molecule “ANERADLIAYLKQATK [MCC pMHC, Moth cytochrome C 88–103 peptide]”, the “pMHC-TCR binding / mobility under T cell (in words)” value in assay [2] is “bimodal mobility under a T cell (cyan) and unimodal mobility on the free supported membrane; also recorded: a substantial fraction of the all pMHC under the T cell are bound as long-lived species”. For the same molecule, the “difference in affinity MCC pMHC vs T102S pMHC” value in assay [2] (range covered by strong and weak agonist) is “fivefold”. Besides, the “agonist strength (in words)” value in assay [1] is reported as “strong agonist”. Also, the “probability that a pMHC-TCR binding event dwells for 40 s” value in assay [3] is given as 0.43. Besides, the “mean dwell time (<τoff>), 5c.c7 TCR” value in assay [4] is 7.2 s.

For ANERADLIAYLKQASK [T102S pMHC], the “agonist strength (in words)” value in assay [1] is listed as “weak agonist”. The “NFAT activation probability at low density” value in assay [1] (low T102S density) was 5% and ~ 5%. For the same molecule, in assay [1] (low T102S density vs threshold densities), the “time to NFAT translocation (comparison in words)” value is “took longer to translocate NFAT than those at threshold densities of either MCC or T102S pMHCs”. Further, the “NFAT activation probability at threshold density” value in assay [1] (threshold pMHC density) is 32%. For the same molecule, in assay [5] (low T102S density, activating cells vs cells that did not activate), the “rate of dwell time accumulation (in words)” value was “indistinguishable from cells that did not active NFAT at threshold densities”. In assay [6] (low T102S pMHC density, 30-s window, cells that activated NFAT), the “number of correlated pMHC tracks, activating cells” value was “between two and nine correlated pMHC tracks”. In addition, the “number of correlated pMHC tracks, nonactivating cells” value in assay [6] (low T102S pMHC density, 30-s window, cells that did not activate NFAT) was “zero to three correlated pMHC tracks”. Further, in assay [6] (setting [7]), the “binding events within 2 mm and 30 s of another binding event, activating cells” value came out at 90%; the “effective mean dwell time after spatiotemporal correlation (in words)” value is given as “could resemble long-dwelling MCC pMHC binding inputs in terms of mean dwell time”. In addition, the “binding events within the same space and time (2 mm, 30 s), nonactivating cells” value in assay [6] (low T102S pMHC density, cells that did not activate NFAT) turned out to be 68%. Also, the “number of spatiotemporally correlated tracks (comparison in words)” value in assay [6] (threshold conditions) is listed as “more spatiotemporally correlated pMHC tracks than those exposed to MCC”. Moreover, the “probability that a pMHC-TCR binding event dwells for 40 s” value in assay [3] is reported as 0.02.

As to “ANERAELIAYLTQAAKGGSC [null pMHC, reference compound]”, the “pMHC-TCR binding / mobility under T cell (in words)” value in assay [2] was “did not exhibit slowed pMHC-TCR complexes”.

B1: CD80: murine costimulatory ligand CD80 (B7), recombinant, secreted, truncated ectodomain with a flexible linker and decahistidine tag (protein, UniProt Q00609 38-246, looked up)
extracellular domain: VDEQLSKSVKDKVLLPCRYNSPHEDESEDRIYWQKHDKVVLSVIAGKLKVWPEYKNRTLYDNTTYSLIILGLVLSDRGTYSCVVQKKERGTYEVKHLALVKLSIKADFSTPNITESGNPSADTKRITCFASGGFPKPRFSWLENGRELPGINTTISQDPESELYTISSQLDFNTTRNHTIKCLIKYGDAHVSEDFTWEKPPEDPPDSKN
modifications: extracellular domain flexible linker and decahistidine tag
As to B1, in assay [5] (CD80 on bilayer, 100 to 300 molecules/μm^2, cells that activated NFAT), the “effect of costimulation on activation (in words)” value was “cells that activated NFAT experienced a decrease in the time to activation, accumulated binding events, and cumulative dwell time”.
